Most compounds without a hit are left out; they make up all but 2% or so of the library.
dFosB activator: mouse delta FosB homodimer activation; purified delta FosB, TAMRA-CDK5 oligo fluorescence polarization; percent of positive-control signal above neutral wells; activation, % at 25 µM; hit rate 0.99% among 340,000;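 active = mean activation above about 17%, with every replicate also reaching it, limit read from the data, passing the limit was not always enough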
CDK5 p35 inh: inhibitors of human CDK5/p35 kinase; Q00535+Q15078; Recombinant CDK5/p35, ADP-Glo luminescence, 60 min; inhibition, % at 10 µM; hit rate 0.01% among 330,000;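 active = highest replicate inhibition of at least 50% and at least 75% of replicates reaching 50%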;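 note: plate controls were DMSO neutral control for no effect and GW8510 at 10 µM for full effect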
SR-BI DiI inh: blocks mouse SR-BI lipid uptake from DiI-HDL; ldlA[mSR-BI] CHO cells, DiI-HDL uptake fluorescence, 3 h; hit rate 0.96% among 320,000; inhibition, % at 12.5 µM; Q61009;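 active = mean replicate inhibition of at least 70% and a set share of replicates each scoring 70 or more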;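 note: 0% = median of neutral control wells and 100% = median of positive control wells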
SR-BI uptake up: activators of SR-BI mediated HDL lipid uptake; CHO ldlA[mSR-BI] cells, DiI-HDL uptake fluorescence, 3 h; 100 = double the neutral-control signal; activation, % at 12.5 µM; hit rate 0.096% among 320,000; AID 504775;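 active = mean replicate activation of at least 60% and every replicate at or above 60%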;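 note: 0% = median plate neutral-control signal and 100% = twice that signal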
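Test system: SR-BI-overexpressing, LDLR-lacking CHO cells; Medium: Ham's F12 with 0.5% BSA, HEPES 25 mM, pH 7.4; Schedule: 3 h, 37 °C; Technique: bottom-read fluorescence, 550/595 nm.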
* = called active by the depositor; ? = inconclusive; / = not tested or not shown.

SMILES	dFosB activator	CDK5 p35 inh	SR-BI DiI inh	SR-BI uptake up
COC(=O)c1ccc(NC(=O)c2cccc(N3C(=O)C4C5C=CC(C6CC56)C4C3=O)c2)cc1 (stereo not drawn)	28*	-4	24	/
CCCCN(C)CCNC(=O)CCn1nc(-c2ccc(C)cc2)ccc1=O	-6	1	2	-2
COc1ccc(Nc2nnc(-c3ccc(C)cc3)c3ccccc23)cc1C(=O)N1CCCCC1	-8	-1	81*	-81
COc1ccc(OC)c2sc(N(CCN(C)C)C(=O)c3ccc4ccccc4c3)nc12	30*	-1	-12	12
COC(=O)c1[nH]c2cc(OC)c(OC)cc2c1/C=N/Nc1ccccc1	-7	2	121*	-121
Cc1ccc(C(OCC(O)CNC(CO)C(O)c2ccc([N+](=O)[O-])cc2)c2ccccc2)cc1 (stereo not drawn)	6	-1	/	/
COc1ccccc1/C=N/NC(=O)c1ccc(N(C)S(=O)(=O)c2ccccc2)cc1	1	1	84*	-84
Cc1cc(NC(=O)c2ccccc2)no1	-5	0	-31	31
COC(=O)c1ccc(COC(=O)c2ccc(CS(=O)(=O)c3ccc(C)cc3)cc2)cc1	3	1	10	-10
CCCCCCCCCCOC(=O)Cn1c(COc2cccc(C)c2)[n+](C)c2ccccc21	?	1	-24	24
O=C(N/N=C/c1c(O)ccc2ccccc12)c1cccc(C(F)(F)F)c1	3	0	137*	-137
Cc1ccc(C(=O)N2CCN(c3ccc(NC(=O)c4cc(C)cc(C)c4)cc3)CC2)cc1	-7	-2	30	-30
CCC(C)[C@H](NC(=O)N1CCC(C)CC1)C(=O)OC (stereo partly drawn)	-2	1	11	-11
CCc1cc2c(cc3c(=O)n(CC(=O)NCCCN4CCCCCC4)nc(CC)n32)s1	-6	2	27	/
C[C@H](CO)N1C[C@H](C)[C@@H](CN(C)C(=O)Nc2ccc(C(F)(F)F)cc2)Oc2c(NC(=O)CCC(F)(F)F)cccc2C1=O	-12	-1	76*	-76
COc1cc2nc(Nc3ccc(F)cc3)nc(N)c2cc1OC	21*	2	-19	19
COc1ccc(Cl)cc1NC(=O)c1ccccc1C	-4	-1	86*	-86
COc1cc(OC)cc(C(=O)N2CCC(C(=O)NCCc3ccccc3)CC2)c1	2	-1	5	-5
O=C(Nc1ccc(Cl)cc1)Nc1cccc2nsnc12	5	0	30	-30
O=C(COc1ccccc1[N+](=O)[O-])Nc1cccc(S(=O)(=O)N2CCCC2)c1	-4	0	34	-34
COC(=O)c1ccc2c(c1)C(C)(C)C(/C=C/c1ccccc1O)=[N+]2C	111*	11	76*	-76
CCC(=O)NCc1csc(-c2cccs2)n1	-1	0	-12	12
Cc1cc(Nc2ccccc2)nc(NCc2ccccc2)n1	4	-3	4	-4
COc1c(C(=O)Nc2ccc3[nH]c(=O)[nH]c3c2)cc2ccccc2c1Br	-7	-1	78*	-78
O=[N+]([O-])c1ccccc1Nc1c2ccccc2nc2ccccc12	-4	1	77*	-77
SMILES	dFosB activator	CDK5 p35 inh	SR-BI DiI inh	SR-BI uptake up
CC1=CC(=C(C#N)c2nc3ccccc3s2)C=C(C)N1CC1CCCO1 (stereo not drawn)	-10	-1	88*	-88
CCN(CC)c1ccc(/C=N/NC(=O)c2cccc(S(=O)(=O)Nc3ccccc3OC)c2)c(O)c1	-19	1	132*	-132
COc1ccccc1CCNC(=O)c1cc(-c2ccncc2)nc2ccc(Br)cc12	?	1	77*	-77
CSc1ccccc1NC(=O)C1=CC(c2ccc(C)cc2)=NS(=O)(=O)N1C	-11	-1	17	-17
COc1cc(N/N=C(\C)c2ccc(O)c(C)c2)nc(-c2ccccc2)n1	-4	-10	92*	-92
Cc1ccc(S(=O)(=O)N2CCOCC2)cc1NC(=O)COC(=O)/C=C/c1ccc(F)cc1	81*	-1	8	-8
COc1ccc(-c2cnc3c(-c4ccc(F)cc4)cnn3c2N)cc1	-11	-1	95*	-95
Cc1c(OC(C)C(=O)NCc2ccccn2)ccc2c3c(c(=O)oc12)CCCC3 (stereo not drawn)	-19	1	21	-21
COc1ccc(NC(=O)CC(CC(=O)O)c2cc(OC)c(OC)c(OC)c2)cc1 (stereo not drawn)	9	1	-8	8
O=c1ccc2cc3c([nH]c4ccc(Br)cc43)oc-2c1O	-11	12	88*	-88
O=C(Nc1ccc(N2CCCC2)c(Cl)c1)c1ccc(Br)o1	43*	-1	68	-68
